Measurements taken from ChEMBL document CHEMBL1909510, “Synthesis and evaluation of cytotoxic effects of hanultarin and its derivatives” (Bioorg Med Chem Lett, 2011).
Activity calls are given as the source filed them. The rule behind the calls is not given here.

Legend:
Type in all cases: functional, cell-based
[1] = test system: A549; test: Cytotoxicity against human A549 cells after 48 hrs by sulforhodamine B assay; conditions: A549, 48 h
How it was run: (§1)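 SRB assay, done in triplicate on each cell line across 1.56–50 µg/mL; IC50 determined per cell line. Lines are A549 (human lung cancer), B16F10 (mouse melanoma), HCT-15 (human colon), SKOV3 (human ovary) and SKMel2 (human skin).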

[2] = test system: B16-F10; test: Cytotoxicity against mouse B16F10 cells after 48 hrs by sulforhodamine B assay; conditions: B16-F10, 48 h; how it was run: as §1
[3] = test system: HCT-15; test: Cytotoxicity against human HCT15 cells after 48 hrs by sulforhodamine B assay; conditions: HCT-15, 48 h; how it was run: as §1
[4] = test system: SK-OV-3; test: Cytotoxicity against human SKOV3 cells after 48 hrs by sulforhodamine B assay; conditions: SK-OV-3, 48 h; how it was run: as §1
[5] = test system: SK-MEL-2; test: Cytotoxicity against human SK-MEL-2 cells after 48 hrs by sulforhodamine B assay; conditions: SK-MEL-2, 48 h; how it was run: as §1
[6] = test system: A549; test: Induction of microtubule disruption in human A549 cells at IC50 after 48 hrs by immunocytochemical analysis
[7] = test system: A549; test: Induction of actin disruption in human A549 cells at IC50 after 48 hrs by immunocytochemical analysis
[8] = test system: A549; test: Induction of nucleus disruption in human A549 cells at IC50 after 48 hrs by immunocytochemical analysis

Compound | IC50 [1] [µM] | IC50 [2] [µM] | IC50 [3] [µM] | IC50 [4] [µM] | IC50 [5] [µM] | Activity [6] | Activity [7] | Activity [8]
COc1cc(CC(=O)OC[C@H](Cc2ccc(O)c(OC)c2)[C@H](CO)Cc2ccc(O)c(OC)c2)ccc1O (racemic) | 65.3 | 71.8 | 52.2 | > 76 | > 76 |  |  | 
COc1cc(CC(=O)OC[C@H](Cc2ccc(O)c(OC)c2)[C@H](COC(=O)Cc2ccc(O)c(OC)c2)Cc2ccc(O)c(OC)c2)ccc1O (racemic) | 17.5 | 13.3 | 15.9 | 30.8 | 14.2 | Active | Active | inactive
COc1cc(CCC(=O)OC[C@H](Cc2ccc(O)c(OC)c2)[C@H](CO)Cc2ccc(O)c(OC)c2)ccc1O (racemic) | 65.7 | 68.4 | 49.6 | > 74 | 64 |  |  | 
COc1cc(CCC(=O)OC[C@H](Cc2ccc(O)c(OC)c2)[C@H](COC(=O)CCc2ccc(O)c(OC)c2)Cc2ccc(O)c(OC)c2)ccc1O (racemic) | 12.1 | 12.8 | 10 | 35.9 | 10.3 | Active | Active | inactive
COc1cc(/C=C/C(=O)OC[C@H](Cc2ccc(O)c(OC)c2)[C@H](COC(=O)/C=C/c2ccc(O)c(OC)c2)Cc2ccc(O)c(OC)c2)ccc1O (racemic) | 7.1 | 9.8 | 8.3 | 21.7 | 8.3 | Active | Active | inactive
COc1cc(C[C@@H](CO)[C@H](CO)Cc2ccc(O)c(OC)c2)ccc1O (racemic) [(+)-SECOISOLARICIRESINOL] | > 110 | > 110 | > 110 | > 110 | > 110 |  |  | 
COc1cc(/C=C/C(=O)OC[C@H](Cc2ccc(O)c(OC)c2)[C@H](CO)Cc2ccc(O)c(OC)c2)ccc1O (racemic) [HANULTARIN] | 29.5 | 21.4 | 29.3 | 63.9 | 17.3 | Active | Active | inactive
